Screening results as filed in PubChem.
Hits are enriched below; roughly 2.2% of the tested compounds scored in any of these assays.
MT stabilizer: microtubule stabilization, imaging screen; HeLa tubulin immunostaining HCS, 24 h; share of cells brighter than vehicle mean+2SD; % tubulin-high responders, % at 10 µM; 200,000 compounds, 0.83% hits; AID 2205;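 active means plate Z-score above 3 for both tubulin-high and condensed-nucleus cell shares, with cell loss under 80%, at 10 µM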;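 further: anti alpha tubulin signal scored within the nucleus-defined area of each cell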
Ba/F3 V617F tox: reduce viability of Ba/F3 cells dependent on JAK2V617F; inhibition, % at 5.6 µM; Ba/F3 EpoR-JAK2V617F viability, ATP luminescence; 220,000 compounds, 1.1% hits;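 active means inhibition above the campaign mean plus 3 SD over all tested compounds, cut at about 24% in these data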;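 further: cytokine-independent growth of Ba/F3 cells driven by EpoR plus mutant JAK2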
APP 5UTR inh: APP translation inhibition; SH-SY5Y APP 5'UTR-luciferase reporter, luminescence; inhibition, % at 2 µM; 190,000 compounds, 0.82% hits; AID 1285;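 active means inhibition above a set limit, derived from the sample mean plus 3 SD, cut at about 45% in these data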
BaF3 parental: reduces parental Ba/F3 cell viability, JAK2V617F counter-screen. 220,000 compounds, 1.1% hits. inhibition, % at 5.6 µM. CellTiter-Glo ATP luminescence;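 active means inhibition above a per-campaign cutoff, the mean inhibition of all tested compounds plus 3 SD, cut at about 27% in these data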
bCat nuc transl: modulators of beta-catenin nuclear translocation. 190,000 compounds, 0.3% hits. nuclear translocation activity, % at 5 µM. AID 1665. HeLa beta-catenin nuclear translocation, immunofluorescence imaging;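 active means nuclear translocation activity above 50% at 5 µM, with a well cell count of 50 or more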;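 further: per-cell ratio of nuclear to cytoplasmic median beta-catenin stain intensity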
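Read-out: Nuclear/cytoplasmic beta-catenin signal ratio, % activation | Assay system: Human HeLa cell line | Times: 24 h compound exposure at 37°C, 5% CO2 | Signal: Fluorescence imaging of beta-catenin antibody stain plus DAPI | Dosing: 5 µM primary, 0.02–20 µM confirmation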
IEC-6 tox: kills IEC-6 intestinal cells in KLF5 counter-screen | IEC-6 cytotoxicity, luminescence viability | inhibition, % at 5 µM | 290,000 compounds, 0.78% hits | AID 1825
IEC-6 tox confirm: confirmation of cytotoxic compounds in rat IEC-6 intestinal epithelial cells | 1,900 compounds, 63% hits | inhibition, % at 5 µM | IEC-6 rat intestinal epithelial viability, luminescence | shares compounds with IEC-6 tox | AID 1907
Of the large screens only hits and unclear results are named; the others gave an inactive call (follow-up assays come after a bar, where shown). Unless noted, no stated cut-off is given here; in the data, active means inhibition above about 22%; inactive means the rest.

O=C(NNC(=O)c1oc2ccccc2c1-n1cccc1)c1ccco1	none
C=C(C)COc1ccc(-c2[nH]ncc2-c2ccc(OC)c(OC)c2)c(O)c1	MT stabilizer 58, Ba/F3 V617F tox 81, APP 5UTR inh 91, BaF3 parental 66, IEC-6 tox 62 | IEC-6 tox confirm 57
Cn1c(=O)c2cc(S(=O)(=O)Nc3ccc4c(c3)OCO4)ccc2n(C)c1=O	IEC-6 tox 22 (no result: bCat nuc transl) | IEC-6 tox confirm inactive
CN(C)CCNC(=O)c1cc2c(s1)-c1ccc(Cl)cc1SC2	IEC-6 tox 101 (no result: MT stabilizer, Ba/F3 V617F tox, APP 5UTR inh, BaF3 parental, bCat nuc transl) | IEC-6 tox confirm 28
O=c1[nH]c(NCc2ccco2)nnc1Cc1ccccc1Cl	MT stabilizer 59, IEC-6 tox 22 | IEC-6 tox confirm inactive
Cc1ccnc(NC(=O)c2ccccc2NC(=O)c2ccc(Cl)cc2Cl)c1	IEC-6 tox 78 (no result: MT stabilizer, Ba/F3 V617F tox, APP 5UTR inh, BaF3 parental, bCat nuc transl) | IEC-6 tox confirm 59
COc1ccc(C(=O)CCC(=O)N2CCN(c3ccc(C)cc3)C(C)C2)cc1 (centres undefined)	none (no result: MT stabilizer, Ba/F3 V617F tox, APP 5UTR inh, BaF3 parental, bCat nuc transl)
c1ccc2c(NCCc3c[nH]c4ccccc34)c3ccccc3nc2c1	IEC-6 tox 22 (no result: MT stabilizer, Ba/F3 V617F tox, APP 5UTR inh, BaF3 parental, bCat nuc transl) | IEC-6 tox confirm inactive
Fc1cccc(NCCc2c[nH]c3ccccc23)n1	none (no result: MT stabilizer, Ba/F3 V617F tox, APP 5UTR inh, BaF3 parental, bCat nuc transl)
CCCCCn1c(=O)[nH]c2cc(C(=O)NCCCN3CCCCC3CC)ccc2c1=O (centres undefined)	none (no result: MT stabilizer, Ba/F3 V617F tox, APP 5UTR inh, BaF3 parental, bCat nuc transl)
CC(CC(=O)Nc1nnc(CC(C)(C)C)s1)c1ccccc1 (centres undefined)	none (no result: MT stabilizer, Ba/F3 V617F tox, APP 5UTR inh, BaF3 parental, bCat nuc transl)
COCCCNC(=S)NNC(=S)NCCCOC	IEC-6 tox 22 (no result: MT stabilizer, APP 5UTR inh) | IEC-6 tox confirm inactive
Cc1cc(C)c(S(=O)(=O)Cc2ccccc2)c(Cl)n1	none (no result: MT stabilizer, Ba/F3 V617F tox, APP 5UTR inh, BaF3 parental, bCat nuc transl)
Cc1ccc(COC(=O)NCc2cccnc2)cc1	none (no result: MT stabilizer, Ba/F3 V617F tox, APP 5UTR inh, BaF3 parental, bCat nuc transl)
Cc1oc(-c2cccc(Cl)c2)nc1CN1CCC(C(=O)NCCCN2CC(C)CC(C)C2)CC1 (centres undefined)	IEC-6 tox 22 (no result: MT stabilizer, Ba/F3 V617F tox, APP 5UTR inh, BaF3 parental, bCat nuc transl) | IEC-6 tox confirm 53
CCOc1ccc(NCc2nnc(SCC(=O)Nc3cc(C)on3)n2-c2ccc(OC)cc2)cc1	none
Cc1cc(OC(=O)c2ccccc2F)c([N+](=O)[O-])c(=O)[nH]1	none (no result: MT stabilizer, Ba/F3 V617F tox, APP 5UTR inh, BaF3 parental, bCat nuc transl)
C=CCOc1ccc2nc(NC(=O)OC)[nH]c2c1	MT stabilizer 38, Ba/F3 V617F tox 78, BaF3 parental 79, bCat nuc transl 109, IEC-6 tox 82 (no result: APP 5UTR inh) | IEC-6 tox confirm 53
CCN(CC)S(=O)(=O)c1cc(NC(=O)Cn2ncc(Cl)c(Cl)c2=O)ccc1C	none (no result: MT stabilizer, APP 5UTR inh)
CCn1cc(C(=O)NCC(OC)OC)c(=O)c2cc(S(=O)(=O)N3CCC(C)CC3)ccc21	IEC-6 tox 32 (no result: MT stabilizer, Ba/F3 V617F tox, APP 5UTR inh, BaF3 parental, bCat nuc transl) | IEC-6 tox confirm 25
COc1ccccc1C(=O)Nc1ccc2c(c1)nc(CCNC(=O)c1ccco1)n2C	IEC-6 tox 69 (no result: MT stabilizer, Ba/F3 V617F tox, APP 5UTR inh, BaF3 parental, bCat nuc transl) | IEC-6 tox confirm 53
Cc1ccc(NC(=O)c2cc(S(=O)(=O)N3CCOCC3)cs2)cc1	IEC-6 tox 97 (no result: MT stabilizer, Ba/F3 V617F tox, APP 5UTR inh, BaF3 parental, bCat nuc transl) | IEC-6 tox confirm inactive
COc1ccc(CNC(=O)C/C(C)=N/NC(=O)c2cc(OC)cc(OC)c2)cc1	IEC-6 tox 77 (no result: MT stabilizer, Ba/F3 V617F tox, APP 5UTR inh, BaF3 parental, bCat nuc transl) | IEC-6 tox confirm inactive
CCN(CC)c1ccc(-c2nn3c(-c4n[nH]c5c4CCC5)nnc3s2)cc1	MT stabilizer 23, Ba/F3 V617F tox 75, APP 5UTR inh 96, BaF3 parental 78, bCat nuc transl 65, IEC-6 tox 85 | IEC-6 tox confirm 50
COc1ccc2nc(N/C(N)=N/C(=S)Nc3cccc(C)c3)nc(C)c2c1	none (no result: APP 5UTR inh)
CCCCNc1cc(=O)oc2ccccc12	none
CCOc1cc(C2NC(=S)NC(C)=C2C(=O)Nc2ccc(OC)cc2)ccc1O (centres undefined)	none
N=c1c(C(=O)NCC2CCCO2)cc2c(=O)n3ccccc3nc2n1Cc1ccccc1Cl (centres undefined)	IEC-6 tox 30 (no result: MT stabilizer, Ba/F3 V617F tox, APP 5UTR inh, BaF3 parental, bCat nuc transl) | IEC-6 tox confirm 24
C=CCNc1nnc(Cc2ccc(C(C)C)cc2)c(=O)[nH]1	IEC-6 tox 23 (no result: MT stabilizer, Ba/F3 V617F tox, APP 5UTR inh, BaF3 parental, bCat nuc transl) | IEC-6 tox confirm inactive
CC(=O)Nc1ccc(C(=O)OCCC(C)C)cc1	IEC-6 tox 25 | IEC-6 tox confirm 23
CCC(C)NC(=O)c1cn(-c2cccc(OC)c2)c(=O)c2ccccc12 (centres undefined)	none (no result: MT stabilizer, Ba/F3 V617F tox, APP 5UTR inh, BaF3 parental, bCat nuc transl)
C=C(C)COc1ccc(-c2n[nH]c(C)c2-c2ccc(OC)c(OC)c2)c(O)c1	Ba/F3 V617F tox 78, BaF3 parental 76, IEC-6 tox 75 (no result: MT stabilizer, APP 5UTR inh) | IEC-6 tox confirm 49
CCc1ccccc1-n1nnnc1SCC(=O)Nc1ccc(N2CCN(C)CC2)cc1	none (no result: MT stabilizer, Ba/F3 V617F tox, APP 5UTR inh, BaF3 parental, bCat nuc transl)
CSc1cccc(NC(=O)c2nnn(CC(=O)Nc3cc(C)cc(C)c3)c2N)c1	none (no result: MT stabilizer, Ba/F3 V617F tox, APP 5UTR inh, BaF3 parental, bCat nuc transl)
CN(C)CCCN1C(=O)c2cccc3c([N+](=O)[O-])ccc(c23)C1=O	Ba/F3 V617F tox 95, APP 5UTR inh 80, BaF3 parental 79, IEC-6 tox 39 | IEC-6 tox confirm 27
Cc1ccc(-c2[nH]ncc2/C=C(\C#N)C(=O)NC2CCCCC2)cc1	IEC-6 tox 22 | IEC-6 tox confirm inactive
COc1cc(OC)cc(C(=O)N/N=C(\C)CC(=O)Nc2ccccn2)c1	IEC-6 tox 74 (no result: MT stabilizer, Ba/F3 V617F tox, APP 5UTR inh, BaF3 parental, bCat nuc transl) | IEC-6 tox confirm inactive
C1=Nc2c(NCc3ccccc3)ncnc2Oc2ccccc21	IEC-6 tox 26 | IEC-6 tox confirm 24
Cn1c(=O)oc2cc(S(=O)(=O)Nc3ccc4c(c3)OCO4)ccc21	none
